Values after ≈ are worked out from the molar mass of the structure shown.
What was measured:
Test in all cases: MIC assay
Assay type in all cases: cell-based
[1] = test system: Bacillus subtilis ATCC 6051; conditions: ATCC6051
Outline: (§1)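 Test compounds were prepared as trifluoroacetate salts and assayed for MIC against a Gram-positive panel: B. subtilis, S. epidermidis, MSSA and MRSA. E. coli served as the Gram-negative negative-control organism. The natural parent peptide and vancomycin served as positive controls.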

[2] = test system: Staphylococcus epidermidis ATCC 14990; conditions: ATCC14990
Outline: as §1

[3] = test system: Escherichia coli ATCC 10798; conditions: ATCC10798
Outline: as §1

CN[C@H](CC(C)C)C(=O)N[C@H]1C(=O)N[C@@H](CC(N)=O)C(=O)N[C@H]2C(=O)N[C@H]3C(=O)N[C@H](C(=O)N[C@H](C(=O)O)c4cc(O)cc(O)c4-c4cc3ccc4O)[C@H](O)c3ccc(c(Cl)c3)Oc3cc2cc(c3O[C@@H]2O[C@H](CO)[C@@H](O)[C@H](O)[C@H]2O[C@H]2C[C@](C)(N)[C@H](O)[C@H](C)O2)Oc2ccc(cc2Cl)[C@H]1O [vancomycin]
MIC [1]: 0.125 to 0.25 µg/mL (≈ 0.0863 to 0.173 µM) | MIC [2]: 2 µg/mL (≈ 1.38 µM) | MIC [3]: > 32 µg/mL
